From PubChem
KCNQ1 pot – human KCNQ1 channel potentiation or activation | P51787 | CHO-K1 KCNQ1, thallium flux FluxOR fluorescence; hits give high values | B-score at 10 µM | actives 0.35% (n = 310,000);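 active means fluorescence ratio B-score, a plate-corrected score, at least three library SD, with initial intensity B-score within 5 SD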
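Assay system: stable KCNQ1 CHO-K1 line; medium: assay buffer, equal DMSO in all wells; timing: 90 min dye loading and 20 min compound exposure, both at room temperature; technique: kinetic FluxOR thallium fluorescence, 10-s 1-Hz baseline, 110-s post-stimulus read; read-out basis: B score of baseline-normalized fluorescence ratio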
Kir21 inh – Kir2.1 (mouse) channel inhibition | HEK293-Kir2.1, FluxOR thallium flux fluorescence; hits give low values | B-score at 10 µM | actives 0.85% (n = 310,000) | P35561;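 active means fluorescence ratio B-score at or below minus 3 SD of library scores, with starting-brightness B-score within 2 SD, cut at about -4.2 in these data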;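 further: channel flux triggered by added potassium and thallium sulfate stimulus; B-score of peak minus minimum fluorescence over baseline after thallium stimulus; more negative B-score means stronger Kir2.1 block with less thallium influx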
Target sequence (P35561 whole entry, looked up): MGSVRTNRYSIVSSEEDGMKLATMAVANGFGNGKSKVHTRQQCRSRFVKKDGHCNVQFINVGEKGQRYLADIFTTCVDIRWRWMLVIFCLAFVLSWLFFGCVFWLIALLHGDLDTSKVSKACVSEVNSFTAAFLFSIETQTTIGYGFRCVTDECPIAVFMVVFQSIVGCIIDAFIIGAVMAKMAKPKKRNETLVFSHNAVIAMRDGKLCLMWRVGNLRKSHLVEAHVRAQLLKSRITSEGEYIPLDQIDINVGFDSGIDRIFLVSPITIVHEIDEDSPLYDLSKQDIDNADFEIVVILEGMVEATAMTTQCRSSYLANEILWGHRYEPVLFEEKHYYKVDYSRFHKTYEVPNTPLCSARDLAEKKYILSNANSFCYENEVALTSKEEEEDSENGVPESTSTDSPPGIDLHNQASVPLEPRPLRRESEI
KCNQ1 inh – blocks the human KCNQ1 potassium channel; CHO-K1 KCNQ1, FluxOR thallium flux fluorescence; hits give high values; B-score at 10 µM; actives 1.3% (n = 310,000); AID 2642;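 active means compounds whose thallium flux B-score, printed positive for inhibition, exceeds three library SD while starting fluorescence stays within three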;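 further: channel opened by potassium depolarization with thallium stimulus after 20 min compound exposure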
KCNK9 inh – human KCNK9 channel inhibition | HEK293 KCNK9, FluxOR thallium flux fluorescence; hits give low values | actives 1.2% (n = 310,000) | B-score at 10 µM;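 active means ratio B-score over 3 SD below the library mean, with starting fluorescence within 5 SD of its mean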;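 further: negative B-score means less thallium flux so channel inhibition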
KCNK3 block – human KCNK3 channel inhibition, primary screen. B-score at 10 µM. CHO-KCNK3 thallium flux, FluxOR fluorescence; hits give low values. actives 0.84% (n = 340,000). AID 602410. O14649;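 active means B-score under library mean minus 4 SD, starting fluorescence ratio at most library mean plus 5 SD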;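 further: more negative B-score means stronger inhibition of thallium flux through KCNK3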
hERG rescue – hERG (human) protection from proarrhythmic block; AID 1511; actives 0.51% (n = 310,000); activation (rescue from dofetilide block), less the hit threshold, % at 10 µM; CHO-hERG, FluxOR thallium flux, dofetilide IC70 present;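 active means activation above the mean of controls blocked by dofetilide plus 5 SD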;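 further: thallium influx through hERG after potassium depolarization seen as dye fluorescence rise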
KCNK9 block conf – confirmation of human KCNK9 potassium channel inhibitors | shares compounds with KCNK9 inh | HEK293 KCNK9 cells, FluxOR thallium flux fluorescence | inhibition, % at 10 µM | actives 43% (n = 4,900) | AID 492992;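 active means thallium signal inhibited by more than 5 SD of the compound-free buffer control wells, on both duplicate plates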;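 further: 0% = assay buffer control wells without compound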
Kir21 sel – selectivity of KCNK9 modulators against mouse Kir2.1; shares compounds with KCNK9 inh; Kir2.1 cells, FluxOR thallium flux fluorescence; inhibition, % at 10 µM; actives 4% (n = 4,900);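 active means thallium signal drop more than 5 SD beyond the mean of the no-compound control wells, seen in both duplicate plates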;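 further: signal is fluorescence rise after thallium addition divided by baseline fluorescence; plate controls were assay buffer only for no effect and full block by chlorpromazine control for full effect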
KCNK9 uninduced – second counter-screen for KCNK9 modulators: effect in non-induced cells | inhibition, % at 10 µM | actives 40% (n = 4,900) | shares compounds with KCNK9 inh | non-induced KCNK9-HEK293, FluxOR thallium flux;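 active means thallium signal drop beyond 5 SD of the untreated control mean, on both duplicate plates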;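 further: plate controls were buffer only IC0 wells for no effect and SID17386958 at its maximal inhibitory level for full effect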
* marks the source's active call; other numbers are inactive results; i = inactive; x = not tested or not shown. This is a sample that favours compounds with a hit; in the whole collection about 3.8% have one here.

SMILES	KCNQ1 pot	Kir21 inh	KCNQ1 inh	KCNK9 inh	KCNK3 block	hERG rescue	KCNK9 block conf	Kir21 sel	KCNK9 uninduced
Cc1ccc(S(=O)(=O)N2CC3CCCN3c3ccc(C(F)(F)F)cc32)cc1 (configuration not stated)	i	-2.3	i	-19*	i	-12	66%*	i	40%*
O=C1C(Cc2ccccc2)Nc2ncnc(N3CCCCC3)c2N1Cc1ccc(Cl)cc1 (configuration not stated)	i	-1.2	i	-17*	i	-8	76%*	i	34%*
OCCN1CCN(CC/C=C2/c3ccccc3Sc3ccc(Cl)cc32)CC1	x	x	x	x	i	x	x	x	x
COc1cc(/C=C/C(=O)c2ccc(NS(=O)(=O)c3ccc(C)cc3)cc2)ccc1OC(F)F	i	-0.06	i	i	i	-3	i	i	i
Fc1ccc2c(c1)Sc1ccc(Cl)cc1CC2N1CCN(CCC2OCCO2)CC1 (configuration not stated)	i	-0.56	i	i	i	-27	i	i	i
CCOC(=O)N1CCc2c(sc3c2c(=O)n(Cc2ccccc2)c(=O)n3Cc2ccccc2F)C1	i	0.24	i	i	i	-10	i	i	i
COc1ccccc1/C=C/c1nc(S(=O)(=O)c2ccccc2)c(N(C)C)o1	i	-0.35	i	-11*	i	-8	53%*	i	28%*
C=CCn1c(SCC(N)=O)nnc1-c1cccc(Br)c1	i	-0.5	i	i	i	-6	x	x	x
C=CCN1C(=O)S/C(=C/c2ccsc2)C1=O	i	-1.3	i	i	i	-1	x	x	x
C/C(=N/OC(=O)c1ccccc1Br)c1ccc(C)cc1	i	0.82	i	-12*	i	-11	58%*	i	34%*
Cc1sc2nc(CSc3ccccc3)nc(N3CCN(C)CC3)c2c1C	i	-4.7*	i	i	i	-19	i	i	30%*
COc1ccc(C2CC(=O)CC(=O)C2n2cncn2)cc1 (configuration not stated)	i	3.1	i	i	i	-14	x	x	x
CCCCn1c(N)c(N(CCOC)C(=O)CSCc2ccccc2C)c(=O)[nH]c1=O	i	0.59	i	i	i	-11	x	x	x
Cc1onc(-c2c(Cl)cccc2Cl)c1C(N)=O	i	1.8	i	i	i	-2	x	x	x
Fc1ccccc1C1CCN(Cc2nc(COc3ccccc3)no2)C1 (configuration not stated)	i	0.05	i	i	i	-16	i	i	i
Cc1cc(NC(=O)c2cc(-c3cccs3)nc3ccccc23)no1	i	0.79	i	-9.6*	i	-9	38%*	i	i
CC(C)=CCc1c(-c2ccc(O)cc2O)oc2c3c(cc(O)c2c1=O)OC(C)(C)C=C3	i	0.67	i	i	x	-9	i	i	i
O=C(CCNC(=O)c1ccccc1)NCc1ccccc1F	x	x	x	x	i	x	x	x	x
CCOC(=O)c1cc(CC)sc1NC(=O)COC	i	-0.71	i	i	i	-6	x	x	x
CC1CN(C(=O)N2c3ccccc3Sc3ccccc32)C(C)CC1=O (configuration not stated)	i	-0.22	i	-8.1*	i	5.3*	30%*	i	29%*
COc1ccc(Cl)cc1NC(=S)N(Cc1ccccc1C)CC1CCC(C(=O)O)CC1 (configuration not stated)	i	1.7	i	i	i	-18	x	x	x
CN(Cc1ccccc1)C1CCCN(C(=O)c2ccc(Cl)s2)C1 (configuration not stated)	i	-0.14	i	i	i	-8	i	i	i
O=C1C2C(c3cccc(/C=C/c4ccccc4)c3)CC=CC2C(c2ccc3ccccc3c2)N1Cc1ccccc1 (configuration not stated)	i	2	i	i	i	-8	x	x	x
COc1cc(/C=C2\SC(=Nc3ccccc3)NC2=O)cc(Cl)c1O	i	-3.3	i	i	i	-1	x	x	x
Cc1ccc(C(=O)N(c2ccccc2)C2CC(C)N(C(=O)c3ccco3)c3ccccc32)cc1 (configuration not stated)	i	-2	i	i	i	-11	i	i	i
SMILES	KCNQ1 pot	Kir21 inh	KCNQ1 inh	KCNK9 inh	KCNK3 block	hERG rescue	KCNK9 block conf	Kir21 sel	KCNK9 uninduced
O=C(c1cccs1)N1CCc2c([nH]c3ccccc23)C1c1ccccn1 (configuration not stated)	i	0.15	i	-9*	i	-10	i	i	i
Cc1sc2ncnc(NCC(c3ccco3)N(C)C)c2c1C (configuration not stated)	i	-0.8	i	i	i	0	x	x	x
COc1ccccc1NS(=O)(=O)c1ccc(OC)c(OC)c1	i	-2.7	i	i	i	3	x	x	x
COC(=O)c1ccccc1NC(=O)c1ccc(-c2ccccc2F)o1	i	0.03	i	i	i	-3	x	x	x
CCN1CCN(c2ccc(NC(=O)c3ccc4c(c3)[nH]c(=O)n4Cc3ccc(OC)cc3)cc2)CC1	i	-1.7	i	i	i	1	x	x	x
CCOc1cc(C(c2c(O)nc(SC)[nH]c2=O)c2c(O)nc(SC)[nH]c2=O)ccc1O	i	-0.92	i	i	i	-7	x	x	x
COc1ccc(C(=O)OC2CCN(c3ncc(C(F)(F)F)cc3Cl)CC2)cc1	i	-0.02	i	i	i	-10	i	i	i
CCN(CC)c1nc2c(c(=O)[nH]c(=O)n2C)n1Cc1ccccc1Cl	i	-0.08	i	i	i	-7	x	x	x
COc1ccc(CC2(C)OC(c3ccccc3)=NN2C(C)=O)cc1 (configuration not stated)	i	-6.3*	i	i	i	-11	i	i	i
O=C(Nc1cccc2ccccc12)c1cn(-c2ccccc2)nc1-c1cccs1	i	1.4	i	-10*	-9.5*	-12	50%*	i	24%*
CC(C)c1ccc(/C=C/C(=O)Nc2nncs2)cc1	i	-0.19	i	i	i	-4	x	x	x
Cc1cccc(-c2ncc(CN3CCN(CC(C)C)C(CCO)C3)cn2)c1 (configuration not stated)	i	-0.46	i	i	i	-16	i	i	i
Cc1ccc(NC(=O)c2ccco2)c(NC(=O)C2CCCO2)c1 (configuration not stated)	i	0.68	i	i	i	-12	x	x	x
